NPY-Y1 antag: blocks the human neuropeptide Y Y1 receptor. inhibition, % at 3.6 µM. HEK293-CNG Y1 cells, membrane potential fluorescence; NPY at EC95, then isoproterenol. actives 1% (n = 200,000). AID 1040;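 active = inhibition above the campaign mean inhibition of all tested compounds plus 3 SD, cut at about 20% in these data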
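material = HEK293 cells with Y1 receptor plus CNG channel | also added = NPY 25 nM then isoproterenol 1 µM plus Ro 20-1724 25 µM | schedule = dye 3 h, compound 60 min room temperature, stimulation 45 min | measured by = membrane potential fluorescence | benchmarks = high control isoproterenol alone, low control NPY with isoproterenol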
NPY-Y2 antag: antagonists of human neuropeptide Y receptor Y2; NPY-Y2 expressing cells, antagonist mode; inhibition, % at 2.7 µM; actives 0.99% (n = 140,000); AID 793; in the data active = inhibition above about 17%
EP2 mod: modulators of human EP2 prostaglandin E2 receptor | EP2-expressing cells, cAMP HTRF FRET, PGE2 co-stimulation | induction, % at 25 µM | actives 0.83% (n = 260,000);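 active = compounds whose cAMP rise, as percent of the full-agonist control response, exceeds 60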;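 also: rat C6 glioma line stably carrying human EP2 under a CMV promoter; the protocol text gives 20 µM as final concentration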
Target sequence (P43116 whole entry, looked up): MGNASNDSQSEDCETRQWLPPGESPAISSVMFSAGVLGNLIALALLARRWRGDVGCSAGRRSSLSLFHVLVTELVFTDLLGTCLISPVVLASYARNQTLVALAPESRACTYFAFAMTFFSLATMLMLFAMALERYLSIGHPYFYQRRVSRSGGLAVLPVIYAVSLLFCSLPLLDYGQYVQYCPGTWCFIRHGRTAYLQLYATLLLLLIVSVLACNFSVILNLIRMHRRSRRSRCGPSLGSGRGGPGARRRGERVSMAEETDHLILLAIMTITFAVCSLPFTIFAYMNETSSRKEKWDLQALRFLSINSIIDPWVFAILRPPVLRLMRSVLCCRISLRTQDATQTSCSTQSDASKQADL
NPY-Y1 PAM-ag: human NPY-Y1 potentiation or agonism, primary screen; actives 0.37% (n = 220,000); NPY-Y1 expressing cells, potentiator/agonist activation; P25929; activation, % at 3.6 µM; in the data active = activation above about 33%, passing the limit was not always enough;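 also: cells stimulated with NPY at EC10 then isoproterenol at EC100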
NPY2 pot ag: human NPY-Y2 potentiation or agonism, primary screen; P49146; cells expressing NPY-Y2, potentiator/agonist read-out; activation, % at 3.6 µM; actives 0.45% (n = 220,000); AID 1359; in the data active = activation above about 27%;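 also: cells stimulated with NPY near EC25 plus isoproterenol at EC100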
EP2 antag: inhibitors of human EP2 prostaglandin E2 receptor; P43116; C6 glioma cells expressing human EP2, cAMP TR-FRET; cells stimulated with saturating PGE2; inhibition, % at 25 µM; actives 0.52% (n = 260,000); AID 1422;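 active = percent inhibition above 40 after rounding to a whole number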;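 also: rat C6 glioma host cells with rolipram phosphodiesterase inhibitor present; the protocol text gives 20 µM as final concentration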
NPY-Y1 antag ct: counter-screen for NPY-Y2 antagonists: human NPY-Y1 antagonism; shares compounds with NPY-Y2 antag; cell-based NPY-Y1 antagonism counterscreen; inhibition, % at 3.6 µM; actives 19% (n = 710); in the data active = inhibition above about 20%;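 also: cells challenged with NPY then isoproterenol with cAMP sensed through a CNG channel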
NPY2 antag conf: human NPY-Y2 antagonism, confirmation | HEK293 NPY-Y2 CNG channel, membrane potential fluorescence | shares compounds with NPY-Y2 antag | inhibition, % at 2.8 µM | actives 32% (n = 710);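 active = mean inhibition of triplicate wells above the hit cutoff set in the primary screen, cut at about 17% in these data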
Each line names hits and unclear results; the compound was inactive in the other large screens (follow-up assays come after a bar, where shown). The list is not random: actives were taken first. Their share in the collection is about 2.8%.

N#Cc1c(NC(=O)c2ccc(Cn3cc(Br)cn3)o2)sc2c1CCCCC2	none
Cc1cc(N2CCN(c3ccccc3)CC2)n2c(n1)nc1ccccc12	NPY-Y2 antag 22 | NPY-Y1 antag ct inactive | NPY2 antag conf inactive
Cc1ccc(OCCN2C(=O)S/C(=C\c3ccc(C)o3)C2=O)cc1	NPY-Y2 antag 17 | NPY-Y1 antag ct inactive | NPY2 antag conf inactive
COc1ccc(-c2cc(C(=O)Nc3ccc(Cl)cc3Cl)c3ccccc3n2)cc1OC	NPY-Y2 antag 124 | NPY-Y1 antag ct 133 | NPY2 antag conf active
COc1ccc(C2Oc3ccccc3C(=O)N2C(=O)c2ccc(F)cc2)cc1OC (centres undefined)	none (no result: NPY-Y1 antag, NPY-Y2 antag, NPY-Y1 PAM-ag, NPY2 pot ag)
O=C1c2ccccc2NC(c2c(Cl)cccc2Cl)N1Cc1ccccc1 (centres undefined)	none
COC(=O)c1cc(OC)c(OC)cc1NC(=O)c1cc(-c2ccccc2)nc2ccccc12	none (no result: EP2 antag)
O=C(/C=C/c1cccc2ccccc12)c1ccncc1	NPY-Y2 antag 20 | NPY-Y1 antag ct inactive | NPY2 antag conf 19
COc1ccc(CCNC(=O)C2CCN(Cc3nc(-c4ccccc4F)oc3C)CC2)cc1OC	none
CC1CCCC(C)N1C(=O)CSc1nc2sc3c(c2c(=O)[nH]1)CCCC3 (centres undefined)	none (no result: NPY-Y1 antag, NPY-Y2 antag, NPY-Y1 PAM-ag, NPY2 pot ag)
O=C(COC(=O)/C=C/c1ccc(Cl)cc1)Nc1ccccc1-c1ccccc1	NPY-Y2 antag 22 | NPY-Y1 antag ct inactive | NPY2 antag conf 17
COC(=O)c1ccc(OC)c(CSc2nnc(COc3ccccc3)o2)c1	NPY-Y2 antag 18 | NPY-Y1 antag ct inactive | NPY2 antag conf inactive
O=C(c1cc2sccc2n1Cc1ccccc1)N1CCc2ccccc21	NPY-Y2 antag 20, EP2 mod 64 | NPY-Y1 antag ct inactive | NPY2 antag conf inactive
CCCOc1ccc(C2(C(=O)O)CCCC2)cc1	NPY-Y2 antag 44 | NPY-Y1 antag ct inactive | NPY2 antag conf inactive
O=C(COc1ccc(Cl)cc1Cl)N/N=C/CCc1ccccc1	NPY-Y2 antag 21 | NPY-Y1 antag ct inactive | NPY2 antag conf inactive
CCOC(=O)/C(C#N)=C\c1cn(C)c2ccccc12	none (no result: NPY-Y2 antag)
CCN(CC)S(=O)(=O)c1ccc(/C=C/C(=O)Nc2ccc(Br)cc2F)cc1	NPY-Y2 antag 17 | NPY-Y1 antag ct 29 | NPY2 antag conf 17
Cc1ccc(OCCNC(=O)/C=C/c2ccc([N+](=O)[O-])cc2)cc1C	NPY-Y2 antag 18 | NPY-Y1 antag ct inactive | NPY2 antag conf inactive
COc1ccccc1CN(Cc1cc2cccc(C)c2n2nnnc12)C(=O)C1CCC1	none (no result: NPY-Y1 antag, NPY-Y2 antag, NPY-Y1 PAM-ag, NPY2 pot ag)
Nc1c2c(nc3sc4c(c13)CCCC4)CCCCCC2	NPY-Y2 antag 19 | NPY-Y1 antag ct inactive | NPY2 antag conf 18
O=C(CSc1nnc(SCc2ccccc2)s1)N/N=C/c1c(Cl)cccc1Cl	NPY-Y2 antag 26 | NPY-Y1 antag ct inactive | NPY2 antag conf inactive
CC1(C)Cc2ccccc2-c2nnc(SCc3ccccc3)n21	NPY-Y2 antag 17 | NPY-Y1 antag ct inactive | NPY2 antag conf inactive
COc1ccc(C(O)CN2CCC(O)(c3ccccc3F)CC2)cc1 (centres undefined)	none (no result: NPY-Y1 antag, NPY-Y2 antag, NPY-Y1 PAM-ag, NPY2 pot ag)
CC(Sc1ccc(Cl)cc1)C(=O)Nc1ccccc1-c1ccccc1 (centres undefined)	NPY-Y2 antag 20 | NPY-Y1 antag ct inactive | NPY2 antag conf 25
O=C(NC(=S)Nc1ccccc1O)c1ccc(-c2ccc(Cl)cc2)o1	none
COc1ccc(NC(=O)N(Cc2ccccc2)Cc2cc3ccc(C)cc3[nH]c2=O)cc1	none (no result: NPY-Y1 antag, NPY-Y2 antag, NPY-Y1 PAM-ag, NPY2 pot ag)
Cc1ncc(-c2ccncc2)c(C2CCN(C(=O)CCn3nccc3C)CC2)n1	none (no result: NPY-Y1 antag, NPY-Y2 antag, NPY-Y1 PAM-ag, NPY2 pot ag, EP2 antag)
Cc1nn(-c2ccccc2)c(C)c1/C=N/NC(=O)CSc1nnc(SCc2ccc(Cl)cc2)s1	none
CCN(CC)S(=O)(=O)c1ccc(/C=C/C(=O)Nc2ccc(F)cc2F)cc1	none

Screening results as filed in PubChem.
